Measurements published in ChEMBL document CHEMBL1142933, “Rational design of novel, potent small molecule pan-selectin antagonists” (J Med Chem, 2007).

How the values were obtained:
E-selectin = biological target: T1, E-selectin (Homo sapiens, UniProt P16581); assay: Inhibition of human E-selectin after 2 hrs
T1 sequence (P16581 whole entry): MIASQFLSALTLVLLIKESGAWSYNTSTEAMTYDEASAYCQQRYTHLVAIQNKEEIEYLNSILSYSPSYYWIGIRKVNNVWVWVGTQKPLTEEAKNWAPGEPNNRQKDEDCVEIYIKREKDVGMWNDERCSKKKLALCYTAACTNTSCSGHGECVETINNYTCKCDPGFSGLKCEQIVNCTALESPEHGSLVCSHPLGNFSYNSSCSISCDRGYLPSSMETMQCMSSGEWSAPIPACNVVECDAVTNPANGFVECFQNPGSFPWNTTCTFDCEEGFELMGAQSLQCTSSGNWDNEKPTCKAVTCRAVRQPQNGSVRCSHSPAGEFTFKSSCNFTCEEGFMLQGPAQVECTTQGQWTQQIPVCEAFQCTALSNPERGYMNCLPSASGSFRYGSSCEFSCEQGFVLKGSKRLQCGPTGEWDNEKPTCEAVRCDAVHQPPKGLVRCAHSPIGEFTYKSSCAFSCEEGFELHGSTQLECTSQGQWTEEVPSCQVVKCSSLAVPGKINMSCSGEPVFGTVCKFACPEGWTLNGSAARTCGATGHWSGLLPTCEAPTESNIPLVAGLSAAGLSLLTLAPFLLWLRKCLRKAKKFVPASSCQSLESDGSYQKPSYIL
Outline: (§1)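 Biotinylated sLeX-tyrosine sulfate polyacrylamide complexed with streptavidin-peroxidase added with compound at varying concentrations (HEPES pH 7.4, 1 mM CaCl2, 1% DMSO), 2 h 37 °C. TMB read-out, OD 450 vs 620 nm.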

P-selectin = biological target: T2, P-selectin (Homo sapiens, UniProt P16109); assay: Inhibition of human P-selectin after 2 hrs; outline: as §1
T2 sequence (P16109 whole entry): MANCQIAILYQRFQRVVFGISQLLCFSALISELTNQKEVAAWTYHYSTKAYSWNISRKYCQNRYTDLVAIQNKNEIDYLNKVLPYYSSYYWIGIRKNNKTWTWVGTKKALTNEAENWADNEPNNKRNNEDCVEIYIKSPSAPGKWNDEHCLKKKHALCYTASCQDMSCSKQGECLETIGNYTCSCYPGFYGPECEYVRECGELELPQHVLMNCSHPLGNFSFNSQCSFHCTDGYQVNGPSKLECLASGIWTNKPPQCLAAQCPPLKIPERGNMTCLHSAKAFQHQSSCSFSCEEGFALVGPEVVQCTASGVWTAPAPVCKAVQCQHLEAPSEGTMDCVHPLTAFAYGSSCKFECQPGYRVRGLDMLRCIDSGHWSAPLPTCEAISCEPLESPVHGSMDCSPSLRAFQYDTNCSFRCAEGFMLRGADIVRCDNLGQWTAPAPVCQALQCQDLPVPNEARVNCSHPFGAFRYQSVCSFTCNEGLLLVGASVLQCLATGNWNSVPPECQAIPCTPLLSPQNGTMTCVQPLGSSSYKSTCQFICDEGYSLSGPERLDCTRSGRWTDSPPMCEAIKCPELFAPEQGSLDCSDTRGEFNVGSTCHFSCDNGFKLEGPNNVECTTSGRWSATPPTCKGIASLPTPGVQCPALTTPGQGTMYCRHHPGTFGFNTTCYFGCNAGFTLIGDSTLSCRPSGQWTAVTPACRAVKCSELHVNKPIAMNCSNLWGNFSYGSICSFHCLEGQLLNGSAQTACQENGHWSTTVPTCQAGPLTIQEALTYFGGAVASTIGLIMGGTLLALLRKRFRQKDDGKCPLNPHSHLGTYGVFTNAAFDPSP

L-selectin = biological target: T3, L-selectin (Homo sapiens, UniProt P14151); assay: Inhibition of human L-selectin after 2 hrs; outline: as §1
T3 sequence (P14151 whole entry): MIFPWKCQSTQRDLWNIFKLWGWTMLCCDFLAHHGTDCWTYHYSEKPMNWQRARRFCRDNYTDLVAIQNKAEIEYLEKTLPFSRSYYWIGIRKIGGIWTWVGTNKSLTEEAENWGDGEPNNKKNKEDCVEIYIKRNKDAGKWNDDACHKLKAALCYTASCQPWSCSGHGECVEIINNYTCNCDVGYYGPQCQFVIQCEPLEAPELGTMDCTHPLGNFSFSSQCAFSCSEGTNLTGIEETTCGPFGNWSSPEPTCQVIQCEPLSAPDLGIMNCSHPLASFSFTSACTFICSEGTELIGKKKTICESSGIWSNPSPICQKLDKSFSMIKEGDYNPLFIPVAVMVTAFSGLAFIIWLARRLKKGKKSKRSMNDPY

HL-60 [1] = assay: Inhibition of attachment of HL60 cells to E-selectin at 109 uM after 5 mins; assay type: functional; settings: Homo sapiens, HL-60, 5 min
Outline: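 Dishes coated with E- or P-selectin/Fc chimera, blocked with BSA, mounted in a parallel flow chamber run recirculating; HL-60 cells at 2.4 million/mL final. Cells attached after 5 min continuous flow at calculated shear 1 dyn/cm², with 109 µM compound or DMSO vehicle, counted in five low power fields. Mean inhibition as % of vehicle control from mean cells/field of at least two independent experiments.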

HL-60 [2] = assay: Inhibition of attachment of HL60 cells to P-selectin at 109 uM after 5 mins; assay type: functional; settings: Homo sapiens, HL-60, 5 min
Outline: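 Dishes coated with E- or P-selectin/Fc chimera, blocked with BSA, mounted in a parallel flow chamber run recirculating; HL-60 cells at 2.4 million/mL final. Mean inhibition as % of vehicle control from mean cells/field of at least two independent experiments.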

IC50 (E-selectin) [µM] | IC50 (P-selectin) [µM] | IC50 (L-selectin) [µM] | Compound | inhibition at 109 µM (HL-60 [1]) [%] | inhibition at 109 µM (HL-60 [2]) [%]
85.4 | 43.2 | 64.9 | O=C(O)Cc1cccc(-c2ccccc2NC(=O)CCc2cc(O)c(O)c(O)c2)c1 | 20 | 22
52.4 | 53.9 | 105 | O=C(O)Cc1ccc(-c2ccccc2NC(=O)CCCc2cc(O)c(O)c(O)c2)s1 |  | 
> 500 | 0.87 | 1.5 | O=C(O)Cc1cccc(-c2ccccc2OC(=O)c2cc(O)c(O)c(O)c2)c1 | 16 | 35
> 500 |  |  | O=C(O)Cc1ccc(-c2ccccc2NC(=O)Cc2ccc(O)c(O)c2O)s1 | 26 | 
48.6 | 19.5 | 21.3 | O=C(O)Cc1ccc(-c2ccccc2NC(=O)/C=C/c2cc(O)c(O)c(O)c2)s1 | 28 | 23
114 | 212 | 244 | O=C(O)Cc1ccc(-c2ccccc2NC(=O)c2ccccc2-c2cc(O)c(O)c(O)c2)s1 |  | 25
57.2 | 3.4 | 4.3 | O=C(O)Cc1ccc(-c2ccccc2NC(=O)/C=C/c2ccc(O)c(O)c2O)s1 |  | 56
3.3 | 2.4 | 3.1 | O=C(O)Cc1ccc(-c2ccccc2NC(=O)Cc2cc(O)c(O)c(O)c2)s1 | 35 | 11
 |  |  | O=C(O)Cc1cccc(-c2ccccc2NC(=O)Cc2cc(O)c(O)c(O)c2)c1 | 18 | 22
 |  | > 500 | O=C(O)Cc1cccc(-c2cc(CCCCCCc3ccc(O[C@H]4O[C@H](CO)[C@@H](O)[C@H](O)[C@@H]4O)c(-c4cccc(CC(=O)O)c4)c3)ccc2O[C@H]2O[C@H](CO)[C@@H](O)[C@H](O)[C@@H]2O)c1 [BIMOSIAMOSE] | 28 | 50
31.7 | 31.8 | 38.5 | Cc1cc(O)c(O)c(O)c1 |  | 
134 | > 4000 | > 4000 | CC(=O)N[C@H]1[C@H]([C@H](O)[C@H](O)CO)O[C@@](O[C@H]2[C@@H](O)[C@@H](CO)O[C@@H](O[C@@H]([C@H](O[C@@H]3O[C@@H](C)[C@@H](O)[C@@H](O)[C@@H]3O)[C@H](C=O)NC(C)=O)[C@H](O)CO)[C@@H]2O)(C(=O)O)C[C@@H]1O [SIALYL LEWIS X] | 32 | 
> 500 | 42.8 | 64.5 | Cc1ccc(C(=O)O)cc1NC(=O)Cc1cc(O)c(O)c(O)c1 | 22 | 24
> 500 | 57.2 | 154 | O=C(O)Cc1cccc(-c2ccccc2NC(=O)CCCNC(=O)c2cc(O)c(O)c(O)c2)c1 | 29 | 
41.9 | 10.2 | 13.6 | O=C(O)Cc1ccc(-c2ccccc2NC(=O)CCc2cc(O)c(O)c(O)c2)s1 | 35 | 11
61.4 | 1.2 | 1.6 | O=C(Nc1ccccc1-c1ccc(C(=O)O)s1)c1cccc(-c2ccc(O)c(O)c2O)c1 | 53 | 98
> 500 | > 500 | > 500 | O=C(O)Cc1cccc(-c2ccccc2O[C@H]2O[C@H](CO)[C@@H](O)[C@H](O)[C@@H]2O)c1 | 34 | 

IC50 (E-selectin) [µM] | IC50 (P-selectin) [µM] | IC50 (L-selectin) [µM] | Compound | inhibition at 109 µM (HL-60 [1]) [%] | inhibition at 109 µM (HL-60 [2]) [%]
 |  |  | O=C(O)Cc1ccc(-c2ccccc2NC(=O)c2cccc(-c3ccc(O)c(O)c3O)c2)s1 | 61 | 55
> 500 | 28.6 | 85.8 | O=C(O)Cc1ccc(-c2ccccc2NC(=O)CCc2ccc(O)c(O)c2O)s1 |  | 
 |  |  | O=C(Cc1cc(O)c(O)c(O)c1)NCc1ccc(C(=O)O)cc1 | 16 | 20
 | > 500 | > 500 | Cc1c(NC(=O)Cc2cc(O)c(O)c(O)c2)cccc1C(=O)O | 19 | 
 | 2.9 | 4.2 | Cc1ccc(C(=O)O)cc1NC(=O)CCc1cc(O)c(O)c(O)c1 |  | 
 |  |  | O=C(CCc1cc(O)c(O)c(O)c1)NCc1ccc(C(=O)O)cc1 | 21 | 21
15.7 | 0.74 | 1.1 | O=C(O)Cc1ccc(-c2cccc(NC(=O)c3cccc(-c4ccc(O)c(O)c4O)c3)c2)s1 | 58 | 93
 |  | > 500 | O=C(O)Cc1cccc(NC(=O)Cc2cc(O)c(O)c(O)c2)c1 | 27 | 
48 | 1.1 | 1.6 | O=C(O)Cc1ccc(-c2ccccc2NC(=O)c2ccc(-c3ccc(O)c(O)c3O)cc2)s1 | 33 | 58
> 500 | 3.6 | 9.7 | O=C(O)Cc1ccc(-c2ccccc2NC(=O)Cc2cccc(-c3ccc(O)c(O)c3O)c2)s1 |  | 58
 |  |  | O=C(O)Cc1cccc(NC(=O)CCc2cc(O)c(O)c(O)c2)c1 | 19 | 
18.7 | 19.6 | 46.6 | O=C(CCc1cc(O)c(O)c(O)c1)Nc1cccc(C(=O)O)c1 |  | 
> 500 | 21.8 | 37.6 | O=C(O)Cc1ccc(-c2ccccc2NC(=O)c2cccc(-c3cc(O)c(O)c(O)c3)c2)s1 | 32 | 45
3.1 | 3.4 | 5.7 | O=C(CCc1cc(O)c(O)c(O)c1)N[C@H]1CC[C@H](C(=O)O)CC1 |  | 
> 500 | 24.8 | 41.7 | O=C(O)Cc1ccc(-c2ccccc2NC(=O)CCCc2ccc(O)c(O)c2O)s1 | 26 | 47
9.7 | 0.57 | 0.79 | O=C(O)Cc1ccc(-c2ccc(NC(=O)c3cccc(-c4ccc(O)c(O)c4O)c3)cc2)s1 | 47 | 83
> 500 |  | 15.2 | O=C(O)c1ccc(O)c(O)c1O |  | 

Compound | IC50 (E-selectin) [µM] | IC50 (P-selectin) [µM] | IC50 (L-selectin) [µM] | inhibition at 109 µM (HL-60 [1]) [%] | inhibition at 109 µM (HL-60 [2]) [%]
O=C(O)c1cc(O)c(O)c(O)c1 [GALLIC ACID] | > 500 | 19.1 | 27.6 |  | 
